PubChem BioAssay
Active and inactive are the calls of the source.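 Rule for the calls, unless noted: active = compounds giving at least 50% inhibition in the cell-based MKP-3 phosphatase rescue imaging test; inactive = the rest.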

Tests used:
[1] = inhibitors of TNFa-induced NFkB p65 translocation, primary screen, imaging, HUVEC, MLSMR starter and 10KST1 sets (AID 438;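 active = inhibition above 20% together with a positive visual image hit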;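 note: compound added about 3h40 before a 20 min TNFalpha stimulation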;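 for inhibition: signal is the nuclear over cytoplasmic p65 intensity ratio per well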); conditions: HUVEC TNFa-induced p65 nuclear translocation; cell count: measured here: nuclei count (cytotoxicity indicator), at 2.08 µM; inhibition: at 2 µM, stronger effect = higher value, 0% TNFa-plus-vehicle, 100% no-TNFa wells
[2] = endothelial E-selectin expression blockers – imaging, HUVEC, immunofluorescence, MLSMR starter and 10KST1 sets, primary screen (AID 487;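 active = visually confirmed hit in the image check and inhibition above 20%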;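 for inhibition: signal is fraction of cell area covered by stained E-selectin grains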;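 for nuclei count: 100% = median nuclei count of all wells on the same plate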); conditions: HUVEC TNFalpha-induced E-selectin immunofluorescence imaging, at 2 µM; inhibition: stronger effect = higher value; nuclei count: measured here: cell number, toxicity
[3] = Primary imaging screen for DUSP6 inhibitors that restore phospho-Erk in transfected HeLa cells, chemical complementation (AID 609); conditions: HeLa MKP-3 transfected, phospho-Erk imaging KS statistic, at 10 µM, cells stimulated with TPA for 15 min;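 for inhibition: phospho-Erk level distribution per well compared with pooled transfected vehicle control wells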
[4] = target: Dual specificity protein phosphatase 6 (Homo sapiens) (UniProt Q16828); test: as above; conditions: HeLa MKP-3 transfected, phospho-Erk imaging KS statistic; at 10 µM; stronger effect = higher value; cells stimulated with TPA for 15 min
Sequence of Dual specificity protein phosphatase 6 (Homo sapiens) (Q16828 whole entry, looked up): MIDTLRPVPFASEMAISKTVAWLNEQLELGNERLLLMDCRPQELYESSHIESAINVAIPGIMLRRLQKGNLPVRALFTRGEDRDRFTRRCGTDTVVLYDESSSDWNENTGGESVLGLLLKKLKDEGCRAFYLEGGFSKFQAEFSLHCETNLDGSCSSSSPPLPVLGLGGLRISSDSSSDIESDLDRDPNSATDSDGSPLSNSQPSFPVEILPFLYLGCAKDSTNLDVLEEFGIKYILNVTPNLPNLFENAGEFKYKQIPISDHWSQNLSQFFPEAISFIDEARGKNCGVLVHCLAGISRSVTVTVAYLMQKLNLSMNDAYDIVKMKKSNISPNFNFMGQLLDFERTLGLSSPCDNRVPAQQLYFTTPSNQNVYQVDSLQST

[5] = target: Voltage-gated potassium channel subunit beta-2 (Rattus norvegicus) (UniProt P62483); test: inhibitors of rat Kvbeta2 reductase activity – biochemical, NADPH fluorescence, primary screen (AID 622;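 active = fluorescence slope higher than the sample average by over 3 SD, cut at about -0.22 in these data, passing the limit was not always enough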;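 note: slope of raw intensity against log time taken from 70 to 1610 s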); conditions: recombinant KvBeta, 4-cyanobenzaldehyde reduction, at 10 µM, stronger effect = higher value
Sequence of Voltage-gated potassium channel subunit beta-2 (Rattus norvegicus) (P62483 whole entry, looked up): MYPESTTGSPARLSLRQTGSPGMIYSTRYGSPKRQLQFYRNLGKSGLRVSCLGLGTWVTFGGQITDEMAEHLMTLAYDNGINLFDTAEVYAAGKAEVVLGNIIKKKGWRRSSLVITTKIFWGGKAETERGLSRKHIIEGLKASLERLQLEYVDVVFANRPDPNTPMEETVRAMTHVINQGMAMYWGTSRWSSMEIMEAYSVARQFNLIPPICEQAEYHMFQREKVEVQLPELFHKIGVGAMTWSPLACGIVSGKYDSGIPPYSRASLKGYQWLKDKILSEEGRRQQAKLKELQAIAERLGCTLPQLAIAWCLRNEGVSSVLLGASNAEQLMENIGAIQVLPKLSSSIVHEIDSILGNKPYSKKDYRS

[6] = target: Voltage-gated potassium channel subunit beta-2 (Rattus norvegicus) (UniProt P62483); test: enhancers of rat Kvbeta2 NADPH turnover – biochemical, NADPH fluorescence, primary screen (AID 623;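 active = NADPH fluorescence slope more negative than the mean of all samples by about 3 SD, 99.7% confidence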;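 note: fluorescence intensity change per second fitted from 20 to 320 s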); conditions: Recombinant KvBeta, NADPH fluorescence decrease slope, 10 min; at 10 µM; stronger effect = lower value
[7] = target: Muscarinic acetylcholine receptor M4 (Homo sapiens) (UniProt P08173); test: M4-linked GIRK flux change, two-sided – cell-based, HEK293 M4/GIRK, thallium flux, BTC-AM, M4 allosteric agonist project, primary screen (AID 625;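 active = fluorescence slope after compound addition differing from the mean of all tested samples at 99.7% confidence, mostly higher but some lower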;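 note: thallium influx through GIRK channels coupled to M4 in HEK293 cells with BTC-AM dye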); conditions: at 10 µM, actives lie on both sides
Sequence of Muscarinic acetylcholine receptor M4 (Homo sapiens) (P08173 whole entry, looked up): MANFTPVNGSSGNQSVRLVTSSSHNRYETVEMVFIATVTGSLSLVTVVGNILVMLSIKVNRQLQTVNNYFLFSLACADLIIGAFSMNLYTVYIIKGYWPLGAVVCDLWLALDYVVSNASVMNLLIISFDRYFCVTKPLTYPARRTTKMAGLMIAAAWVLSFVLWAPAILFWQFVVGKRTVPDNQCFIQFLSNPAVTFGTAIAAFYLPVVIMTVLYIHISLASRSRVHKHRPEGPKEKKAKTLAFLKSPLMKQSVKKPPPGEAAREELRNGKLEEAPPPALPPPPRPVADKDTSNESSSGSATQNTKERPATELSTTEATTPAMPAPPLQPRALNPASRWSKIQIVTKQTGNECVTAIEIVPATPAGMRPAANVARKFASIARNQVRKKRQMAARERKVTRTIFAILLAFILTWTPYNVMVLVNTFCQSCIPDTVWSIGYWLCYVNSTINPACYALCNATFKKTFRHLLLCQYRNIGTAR
Procedure, shortened: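 assay system = HEK293 cells with M4 receptor and GIRK channels | medium = pH 7.3 thallium assay buffer | doses = 10 µM final, single point | timing = cells overnight at 37 °C, BTC-AM loading 1 h, reads 2 min total | signal = BTC-AM fluorescence, 1 Hz kinetic reads | read-out = post-addition slope, 15–24 s, of baseline-normalized fluorescence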

[8] = inhibitors of larval lipid processing in zebrafish, primary screen, whole organism, PED6 fluorescence, gall bladder and intestine (AID 686;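 active = a full or partial loss of lipid-probe fluorescence in the fish gall bladder, intestine or both, judged by eye; inactive = no fluorescence loss, or compound toxic to the fish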;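 note: larvae 5 to 7 days old with five fish per well; signal comes from phospholipase A2 cleavage of quenched PED6 carried via bile; overnight exposure to compound and PED6 before scoring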); conditions: Zebrafish larvae PED6 lipid processing, fluorescence scoring; screened at 20 µM (by protocol)
Procedure, shortened: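 Also added: quenched phospholipase substrate PED6, 100 nM final, ingested by larvae; System: zebrafish larvae, 5-7 d; Quantity: 5 larvae per well; Compound: 20 µM single dose; Schedule: overnight compound and PED6 incubation; Read-out: visual per-well fluorescence inhibition score; Measured by: By-eye fluorescence microscopy; Medium: E3.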

[9] = loss of swimming-algae plug formation – whole organism, Chlamydomonas reinhardtii, WT vs cilia-less mutant, absorbance, 96-well, primary screen (AID 463189;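 active = inhibition at or above 50% relative to wild type and mutant plate controls; inactive = inhibition below 50%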;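 note: 0% = wild type cc124 cells in DMSO and 100% = ciliumless bld1 mutant cells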); conditions: Chlamydomonas reinhardtii gravitaxis, OD600 absorbance, 2 days; at 10 µM; stronger effect = higher value
[10] = measured here: cell density z-score
[11] = measured here: nuclear c-Myc green intensity z-score
[12] = measured here: nuclear pErk red intensity z-score, stronger effect = higher value

Row | Structure (SMILES) | cell count [1] | inhibition [1] | inhibition [2] | nuclei count [2] [%] | z-score [3, 10] | z-score [3, 11] | z-score [3, 12] | inhibition [4] | fluorescence slope [5] | NADPH fluorescence slope [6] | fluorescence slope [7] | outcome [8] | inhibition [9]
1 | CCN(CC)CCN1C(=O)C(=O)/C(=C(/O)c2c(C)[nH]c(C(=O)OC)c2C)C1c1cccc(OC)c1 (stereo unspecified) | 699 | -1% (inactive) | -150% (inactive) | 188 | -0.637 | -0.455 | -0.673 | 13.2% (inactive) | -0.445 (inactive) | -7.9e-05 (inactive) | 0.0061 (inactive) | inactive | 16.5% (inactive)
2 | O=c1c2c3c(sc2n2cnnc2n1C1CCCCC1)CCC3 | 363 | -3.6% (inactive) | -2% (inactive) | 172 | -0.995 | -0.714 | 0.683 | -2.59% (inactive) | -0.434 (inactive) | -0.000131 (inactive) | 0.00453 (inactive) | inactive | 33.2% (inactive)
3 | CSc1nc2[nH]c3c(c2c2nncn12)CC(C)(C)OC3 | 554 | -4.9% (inactive) | -169% (inactive) | 129 | 0.946 | 0.54 | -1.06 | 5.42% (inactive) | -0.511 (inactive) | -8.3e-05 (inactive) | 0.00422 (inactive) | inactive | -2.07% (inactive)
4 | O=S(=O)(c1cccc2nsnc12)N1CCN(C/C=C/c2ccccc2)CC1 | 680 | 3.2% (inactive) | 16.6% (inactive) | 117 | -0.555 | -0.43 | 0.591 | 1.9e-07% (inactive) | -0.527 (inactive) | -5.7e-05 (inactive) | 0.00411 (inactive) | inactive | 45.8% (inactive)
5 | CCOC(=O)C1=C(N)N2C(=O)CSC2=C(C(=O)OC)C1 | 523 | 1.5% (inactive) | -111% (inactive) | 138 | 0.366 | 1.6 | -1.91 | 5.42% (inactive) | -0.476 (inactive) | -0.000109 (inactive) | 0.00418 (inactive) | inactive | -0.259% (inactive)
6 | Cc1cc(=O)oc2c(CN3CCC(C)CC3)c(O)c(Cl)cc12 | 654 | -6.9% (inactive) | -12% (inactive) | 171 | 0.311 | 0.013 | 0.217 | 1.12% (inactive) | -0.0249 (inactive) | 4.3e-06 (inactive) | 0.00736 (inactive) | inactive | -2.21% (inactive)
7 | Cc1cc(SCCC(=O)O)nc2ccccc12 | 685 | -18.8% (inactive) | -36.7% (inactive) | 201 | -0.264 | 0.626 | 0.219 | 5.95% (inactive) | -0.488 (inactive) | -4.8e-05 (inactive) | 0.00621 (inactive) | inactive | -15.2% (inactive)
8 | CC(C)c1nc(NCCN2CCOCC2)c(C#N)c2c1COC(C)(C)C2 | 401 | -10.6% (inactive) | -276% (inactive) | 186 | -0.66 | -0.209 | 1.4 | -0.584% (inactive) | -0.473 (inactive) | -0.000118 (inactive) | 0.00407 (inactive) | inactive | 71.3% (active)
9 | COC(=O)CSc1nc(-c2cccs2)ccc1C#N | 646 | 1.5% (inactive) | -18.4% (inactive) | 154 | 0.598 | -1.62 | -0.658 | 2.92% (inactive) | -0.456 (inactive) | -4.2e-05 (inactive) | 0.00605 (inactive) | inactive | -2.12% (inactive)
10 | COc1ccc(-c2nn(C)c(=O)c3ccccc23)cc1NS(C)(=O)=O | 373 | -6.1% (inactive) | -7.8% (inactive) | 104 | -0.517 | 0.9 | -0.714 | 11.9% (inactive) | -0.509 (inactive) | 1.7e-05 (inactive) | 0.00473 (inactive) | inactive | -10.8% (inactive)
11 | CC(C)c1nc2n[nH]c(N)c2c2c1CCCC2 | 576 | 2.1% (inactive) | -38.2% (inactive) | 148 | -0.386 | 1.02 | -1.27 | 7.21% (inactive) | -0.465 (inactive) | -8.5e-05 (inactive) | 0.00509 (inactive) | inactive | -2.96% (inactive)
12 | CCc1nc(NCCN2CCOCC2)c(C#N)c2c1CCCC2 | 358 | -2.8% (inactive) | -19.6% (inactive) | 79.7 | -0.865 | 0.944 | 0.38 | 11.4% (inactive) | -0.595 (inactive) | 4.1e-06 (inactive) | 0.00436 (inactive) | inactive | 30.2% (inactive)
13 | CC(C)Cc1nc(N2CCN(C(=O)Cc3ccccc3)CC2)c(C#N)c2c1COC(C)(C)C2 | 601 | -8.9% (inactive) | -80.2% (inactive) | 153 | -0.132 | -0.0812 | -0.136 | 9.07% (inactive) | -0.453 (inactive) | -0.000102 (inactive) | 0.00471 (inactive) | inactive | 13.3% (inactive)
14 | CCCCSc1nnc(-c2ccc(NC(C)=O)cc2)n1C | 622 | -5.3% (inactive) | 21.1% (inactive) | 166 | -0.239 | 0.0535 | 0.233 | -13.3% (inactive) | -0.461 (inactive) | -3e-05 (inactive) | 0.00598 (inactive) | inactive | -9.33% (inactive)
15 | Cn1c(=O)c2c(nc(Oc3ccc4c(c3)OCO4)n2Cc2ccc(Br)cc2)n(C)c1=O | 619 | 8.1% (inactive) | -44% (inactive) | 123 | 0.319 | -0.507 | 0.317 | 7.93% (inactive) | -0.562 (inactive) | -3.8e-05 (inactive) | 0.00702 (inactive) | inactive | 29.5% (inactive)
16 | C=CC[N+](C)(C)CCCNC(=O)/C=N/O | 665 | -3.3% (inactive) | -22.3% (inactive) | 164 | 0.15 | -0.161 | -1.51 | -9.53% (inactive) | -0.482 (inactive) | -4.6e-05 (inactive) | 0.00537 (inactive) | inactive | -5.25% (inactive)
17 | CCOC(=O)C1=Nc2ccccc2C1=[N+]=[N-] | 714 | -2.2% (inactive) | 6.6% (inactive) | 179 | -0.487 | 0.636 | 1.84 | -5.95% (inactive) | -0.477 (inactive) | -4.9e-05 (inactive) | 0.00733 (inactive) | inactive | 152% (active)
18 | CCCC1Cc2c(sc3nc(SC)nc(N)c23)CO1 (stereo unspecified) | 489 | -14.7% (inactive) | 27.8% (inactive) | 170 | -0.331 | 0.0787 | 0.594 | -3.97% (inactive) | -0.47 (inactive) | -4.4e-05 (inactive) | 0.00573 (inactive) | inactive | 27.7% (inactive)
19 | COc1ccc(C2C(C(C)=O)=C(O)C(=O)N2c2nccs2)cc1OC (stereo unspecified) | 651 | -8.9% (inactive) | -2.2% (inactive) | 87.4 | -0.646 | -0.662 | -0.478 | -7.67% (inactive) | -0.5 (inactive) | -0.000231 (inactive) | 0.00821 (inactive) | inactive | -3.88% (inactive)
20 | CCCCOc1ccc(C(=O)N2CCCC2C(=O)O)cc1 (stereo unspecified) | 675 | 2.7% (inactive) | 22.4% (inactive) | 146 | 0.371 | 0.251 | 0.422 | -13.3% (inactive) | -0.458 (inactive) | -4.7e-05 (inactive) | 0.00494 (inactive) | inactive | 7.22% (inactive)
21 | CCC1SC2=NC(C)=C(C(=O)OCCOC)C(c3ccc(C(=O)OC)cc3)N2C1=O (stereo unspecified) | 441 | -11.9% (inactive) | -71.6% (inactive) | 154 | 0.414 | -0.811 | -0.806 | -2.29% (inactive) | -0.411 (inactive) | -4.9e-05 (inactive) | 0.0052 (inactive) | inactive | 6.13% (inactive)
22 | CCc1[nH]c(=O)c(C#N)c2c1CSC(C)(C)C2 | 678 | -9.4% (inactive) | -211% (inactive) | 166 | 0.402 | 0.0532 | -0.896 | -6.06% (inactive) | -0.471 (inactive) | -6.8e-05 (inactive) | 0.00604 (inactive) | inactive | 11.4% (inactive)
23 | CCOC(=O)c1c(-c2cccs2)csc1NC(=O)c1ccncc1 | 469 | -0.7% (inactive) | -21.4% (inactive) | 128 | 0.172 | 0.303 | -0.644 | 4.37% (inactive) | -0.308 (inactive) | -2.8e-05 (inactive) | 0.00693 (inactive) | inactive | 12.5% (inactive)
24 | COc1ccc(OCC(O)CN2C(=O)NC(C)(C)C2=O)cc1 (stereo unspecified) | 617 | -6.4% (inactive) | 33.5% (inactive) | 155 | 0.439 | -0.253 | -0.891 | 9.42% (inactive) | -0.419 (inactive) | -3.6e-05 (inactive) | 0.0058 (inactive) | inactive | -2.72% (inactive)
25 | O=C1C(=O)N(CCCn2ccnc2)C(c2ccccn2)/C1=C(/O)c1ccccc1 (stereo unspecified) | 436 | -12.2% (inactive) | -259% (inactive) | 147 | -0.279 | -1.33 | 0.494 | 9.37% (inactive) | -0.469 (inactive) | -5.2e-05 (inactive) | 0.00446 (inactive) | inactive | 0.678% (inactive)
26 | COc1ccccc1C1/C(=C(/O)c2ccc(C)cc2)C(=O)C(=O)N1CCN1CCOCC1 (stereo unspecified) | 652 | -11.9% (inactive) | -32.2% (inactive) | 133 | -0.486 | -0.67 | 0.136 | -2.09% (inactive) | -0.506 (inactive) | -4e-05 (inactive) | 0.0067 (inactive) | inactive | 0.641% (inactive)
27 | N#C/C(C(=O)N1CCCCC1)=C1\Nc2ccccc2S1 | 649 | 6.4% (inactive) | -0.9% (inactive) | 117 | -0.0253 | -0.323 | -0.359 | 1.63% (inactive) | -0.457 (inactive) | -6.2e-05 (inactive) | 0.00412 (inactive) | inactive | 15.7% (inactive)
